Screens as filed in PubChem BioAssay.
ALR inh: inhibitors of human sulfhydryl oxidase ALR | 290,000 compounds, 3.8% hits | purified ALR, DTT oxidation, H2O2 HRP-luminol luminescence | inhibition, % (concentration not given with the values) | AID 485317 | P55789;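 active = mean replicate inhibition above about 79%, with every replicate also reaching it, limit read from the data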
Target sequence (P55789 whole entry, looked up): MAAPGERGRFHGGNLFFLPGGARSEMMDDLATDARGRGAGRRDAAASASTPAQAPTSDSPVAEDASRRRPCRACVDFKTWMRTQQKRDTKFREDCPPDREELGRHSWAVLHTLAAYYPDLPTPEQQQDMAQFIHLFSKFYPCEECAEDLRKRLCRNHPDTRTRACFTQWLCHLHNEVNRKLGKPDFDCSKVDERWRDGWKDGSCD
Glyco luc inh: blocks N-linked glycosylation in D54 reporter cells | reporter increase, % at 12.5 µM | 360,000 compounds, 0.23% hits | D54 ERlucT glycosylation luciferase reporter, 24 h; percent of 100 nM tunicamycin response | AID 588692;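 active = mean luciferase reporter signal, scaled so untreated is 0 and the glycosylation-blocking control 100, at or above a set limit in every replicate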;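 note: luciferase carries N-glycosylation sites so blocking glycosylation raises the light; 0% = median of neutral control wells and 100% = median of 100 nM tunicamycin wells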
T cell HTS: T cell immune modulation candidate; 2C CD8+ T cell-vesicle binding, flow cytometry; active compounds read low; response (vesicle binding), % at 7 µM; 330,000 compounds, 0.068% hits;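 active = response, share of CD8 T cells binding vesicles, and their 90th percentile fluorescence all below set limits, cut at about 80% in these data, passing the limit was not always enough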;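 note: values below 100% mean blocked vesicle binding to the CD8+ T cells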
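Test system: purified 2C TCR transgenic mouse naive CD8+ T cells. Probe or stimulus: QL9-peptide-loaded Drosophila micro-vesicles bearing Ld, ICAM-1 and B7-1. Incubation: binding step 1.5 h, 37 °C, antibody labelling 20 min, ice. Measured by: flow cytometry of vesicle-bound cells.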
* hit, by the source's call; i = inactive; . = not tested or not shown. Shown is part of a subset that was picked to be rich in hits.

SMILES	ALR inh	Glyco luc inh	T cell HTS
CCN(CC)c1ccc(NS(=O)(=O)c2ccc3c(c2)oc(=O)n3C)c(C)c1	99*	-1	417
COc1ccccc1C(=O)N/C(=C\c1cn(S(=O)(=O)N(C)C)c2ccccc12)C(=O)N1CCOCC1	-4	1	484
COc1cc(NC(=O)c2ccccc2)c(OC)cc1NC(=O)Cc1ccc(C)cc1	-3	-3	164
CC/C(=N\N=C(/CC)c1ccccc1N)c1ccccc1N	-14	1	261
CCCN(CC(=O)Nc1ccc(F)c(F)c1F)CC(=O)Nc1c(C)n(C)n(-c2ccccc2)c1=O	3	-1	388
O=C(O)c1ccccc1C(=O)N1N=C2/C(=C/c3cccc([N+](=O)[O-])c3)CCCC2C1c1cccc([N+](=O)[O-])c1 (configuration not stated)	79*	2	223
COc1cc(Br)c(CNc2cc(C)ccc2C)cc1OC	.	0	179
O=C(Nc1cccc(Br)c1)c1cccc(OC(=S)N2CCOCC2)c1	17	-1	368
CCN1C(=O)CC(N2CCN(c3ccc(OC)cc3)CC2)C1=O (configuration not stated)	58	0	364
CC(C)(C)c1ccc(S(=O)(=O)N2CCC(O)(c3ccc(Cl)cc3)CC2)cc1	-2	0	681
COc1cc(/C=N\NC(=O)c2ccc(-c3ccccc3)cc2)cc(OC)c1O	96*	15	277
O=C(CSC1=NC(=O)C(c2ccccc2)C(=O)N1)Nc1cccc(Cl)c1 (configuration not stated)	98*	1	454
Cc1cccc(C(=O)OC2CCOC2=O)c1C (configuration not stated)	3	3	294
Cc1ccccc1NC(=O)Cc1nc(CCl)cs1	92*	2	309
O=C(Nc1c2c(nn1-c1ccccc1)CSC2)c1ccc(N2C(=O)CCC2=O)cc1	-6	0	304
COc1ccc(CN2CCC[C@]3(N[C@H](c4ccc(C(F)(F)F)cc4)[C@@H]4C(=O)N(C)C(=O)[C@@H]43)C2=O)cc1	.	-1	.
C/C(=N\NC(=O)Cc1ccc(Cl)cc1)c1ccc(F)cc1	-16	0	234
CC(NC(=O)c1ccc(F)cc1)C(c1cccs1)N1CCN(C)CC1 (configuration not stated)	3	-2	262
c1ccc(-c2nc(-c3ccco3)n3ccccc23)cc1	94*	-3	407
O=C(CSCc1ccc(Cl)cc1Cl)Nc1c[nH]c(=O)[nH]c1=O	0	-1	138
COc1ccc(OC)c(NC(=O)CSc2nc(=O)n(Cc3ccccn3)c3c2CCC3)c1	-6	-3	225
COc1cccc(-c2nc(CS(=O)(=O)CC(=O)N3CCCCC3)c(C)o2)c1	-7	0	277
Cc1ccc(S(=O)(=O)N2C[C@]3(O)C[C@@H]4C(=O)N(c5ccccc5)C(=O)[C@@H]4C[C@]3(OC(=O)Nc3c(C)noc3C)C2)cc1	.	3	.
COc1cc(OC)c(NC(=O)c2ccc3c(SCC(=O)O)c4c(nc3c2)CCCC4)cc1Cl	4	-4	873
CN(C)S(=O)(=O)c1ccc(N2CCCC2)c(C(=O)NCC(=O)Nc2ccc(F)c(F)c2)c1	-5	-2	212
SMILES	ALR inh	Glyco luc inh	T cell HTS
CCC(=O)N1CCc2cc(S(=O)(=O)NCCC(=O)N3CCN(c4cccc(C)c4)C(C)C3)ccc21 (configuration not stated)	98*	-2	283
CC(C)Oc1cc(F)ccc1-c1cc(C(=O)NCc2cccnc2)[nH]n1	.	0	.
CC(=O)C1=C(O)C(=O)N(c2ccc(C(=O)O)cc2)C1c1ccc([N+](=O)[O-])cc1 (configuration not stated)	43	2	504
O=C(Cn1cccc1C(=O)c1ccccc1)NCc1ccc(Cl)cc1	97*	0	246
Cc1ccsc1/C=N/Nc1ccc(C(=O)O)cc1	.	-23	140
Cc1ccc(NC(=O)CSc2nc3sc(C)cc3c(=O)n2C)cc1	7	-1	419
CC(C(=O)NC(=O)NC1CCCCC1)N1CCN(c2ccccn2)CC1 (configuration not stated)	-10	-2	436
O=C1c2cccc3c([N+](=O)[O-])ccc(c23)C(=O)N1CCc1ccccn1	-24	21	394
CN(C)c1ccc(/C=C/c2ccc3ccccc3[n+]2C)cc1	98*	2	399
O=C(NCc1cccnc1)C12CC3CC(CC(Cl)(C3)C1)C2	-7	2	260
CCc1ccc(Oc2coc3cc(OCC(=O)Nc4cc(C)ccc4C)ccc3c2=O)cc1	.	66*	188
CC1CCCC(NC(=O)CCS(=O)(=O)c2cc3c(cc2Cl)NC(=O)CO3)C1C (configuration not stated)	0	-1	117
N#C/C(=C\c1ccc(O)c(O)c1)C(=O)Nc1cccc2ncccc12	99*	-7	222
C[C@@]12C(=O)Nc3ccc(Br)cc3C(=O)N1[C@H]1c3ccccc3OC[C@@H]1[C@@H]2c1ccccc1	2	27*	304
NNCCc1ccccc1	99*	2	639
